Compounds with a hit are over-represented: about 6.8% of the library has one in this group of screens.
HSF1 activator – increases HSF-1 driven luciferase reporter signal; NIH3T3-HGL HSF-1 luciferase reporter, MG132, 8 h; 100% = twice DMSO control signal; activation, % at 9 µM; 300,000 tested, 1.7% active; AID 504408;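 active = mean replicate activation of at least 50% with a set share of replicates each reaching 50%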;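 note: 0% = median of the neutral control wells and 100% = twice that signal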
core dimer inh – blocks dimerization of HCV core protein; inhibition, % at 5 µM; TR-FRET GST/Flag-core106 dimerization, 1536-well; 300,000 tested, 0.33% active;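 active = inhibition above the mean of all tested compounds plus 3 SD, set per screening campaign, cut at about 45% in these data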
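Assay system: Tagged HCV core106 pair (GST and Flag) | Buffer or medium: KF-containing HEPES buffer, pH 7.45, DTT, CHAPS, BSA | Also added: Eu donor and XL665 acceptor anti-tag antibodies | Dosing: One concentration, 5 µM, in 0.5% DMSO | Timing: 4 h at 22.5 °C | Technique: TR-FRET 671 and 617 nm emission | Repeats: Singlicate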
HSF1 inhib – HSF1 inhibition; activity change, negative = inhibition, % at 7.5 µM (by protocol); 300,000 tested, 0.77% active; NIH3T3-HGL HSE-luciferase, MG132-induced, luminescence 8 h; hits give low values;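 active = more than half of replicate wells show activity change below -50%, luminescence cut by over half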;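 note: luciferase reports HSF-1 transcriptional activity via heat shock element; 0% = median of DMSO wells and -100% = zero luminescence signal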
AI-2 QS modul – modulators of Vibrio harveyi AI-2 quorum sensing system | 300,000 tested, 0.4% active | AID 2094 | activity change, % at 7.5 µM | Vibrio harveyi JMH597 AI-2 luminescence/OD600 ratio, 9 h; hits give low values; strain lacks LuxN and CqsS sensors; 0 = neutral-control median; in the data active = activity change below about -75%, passing the limit was not always enough;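 note: luminescence divided by OD600 gain over 9 h not by final OD600 alone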
ALR H2O2 inh – inhibitors of human sulfhydryl oxidase ALR | P55789 | purified ALR, DTT oxidation, H2O2 HRP-luminol luminescence | inhibition, % (test concentration not listed) | 290,000 tested, 3.8% active | AID 485317;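 active = mean replicate inhibition above about 79%, with every replicate also reaching it, limit read from the data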
Target sequence (P55789 whole entry, looked up): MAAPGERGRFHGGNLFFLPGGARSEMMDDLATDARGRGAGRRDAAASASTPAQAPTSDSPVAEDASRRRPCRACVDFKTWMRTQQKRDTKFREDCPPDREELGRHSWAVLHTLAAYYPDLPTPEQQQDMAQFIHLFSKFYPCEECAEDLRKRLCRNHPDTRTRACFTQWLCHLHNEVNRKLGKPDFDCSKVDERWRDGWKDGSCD
PHOSPHO1 inh – blocks human PHOSPHO1 phosphatase activity | Q8TCT1 | inhibition, % at 13.3 µM | 290,000 tested, 1.1% active | recombinant PHOSPHO1, absorbance phosphatase assay; in the data active = inhibition above about 60%
Target sequence (Q8TCT1 whole entry, looked up): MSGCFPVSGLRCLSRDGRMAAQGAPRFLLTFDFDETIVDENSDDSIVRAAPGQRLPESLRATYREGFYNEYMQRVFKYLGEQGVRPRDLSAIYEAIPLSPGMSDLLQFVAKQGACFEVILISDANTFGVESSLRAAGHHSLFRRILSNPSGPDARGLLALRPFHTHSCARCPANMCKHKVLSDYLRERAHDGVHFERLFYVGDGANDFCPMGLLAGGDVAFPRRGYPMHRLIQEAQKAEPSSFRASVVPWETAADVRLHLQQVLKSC
Starred values were filed as active, the others as inactive.

How did CC1(C)CCc2cc(CN3CCN(c4ccccn4)CC3)ccc2O1 do in these assays?
HSF1 activator: -19; core dimer inh: -1; HSF1 inhib: 2; AI-2 QS modul: 18; ALR H2O2 inh: 1; PHOSPHO1 inh: 24

How did O=C(N/N=C/c1cn(-c2ccccc2)nc1-c1ccc2c(c1)OCCO2)c1ccncc1 do in these assays?
HSF1 activator: 107*; core dimer inh: -1; HSF1 inhib: 53; AI-2 QS modul: 23; ALR H2O2 inh: 14; PHOSPHO1 inh: 18

How did CCN(CC)c1ccc(NC(=O)c2cc(Cl)ccc2OC)cc1 do in these assays?
HSF1 activator: 9; core dimer inh: -8; HSF1 inhib: 9; AI-2 QS modul: 18; ALR H2O2 inh: 98*; PHOSPHO1 inh: 76*

What do the screens show for `CCC(=O)c1ccc2c(c1)N(CCCN(C)C)c1ccccc1S2`?
HSF1 activator: 5; core dimer inh: -15; HSF1 inhib: 3; AI-2 QS modul: 3; ALR H2O2 inh: 98*

Results for c1ccc2c(-c3c[nH]c4ccccc34)c3ccccc3nc2c1 ?
HSF1 activator: -3; core dimer inh: 2; HSF1 inhib: 14; AI-2 QS modul: -1; ALR H2O2 inh: 0; PHOSPHO1 inh: 5

Results for Cc1ccc(-n2ncc3c2CCCC3NC(=O)c2ocnc2C)cc1C (stereo not given) ?
HSF1 activator: 5; core dimer inh: 12; HSF1 inhib: -10; AI-2 QS modul: 12; ALR H2O2 inh: -9; PHOSPHO1 inh: -4

Results for O=C(c1ccccc1N1CCOCC1)N1CCCC(Nc2ccc(F)cc2)C1 (stereo not given) ?
HSF1 activator: -5; core dimer inh: -10; HSF1 inhib: 2; ALR H2O2 inh: 98*; PHOSPHO1 inh: 46

Results for Cc1cc(C)cc(NC(=O)CSc2nc3[nH]c(=O)cc(O)c3s2)c1 ?
HSF1 activator: 3; core dimer inh: 2; HSF1 inhib: -2; AI-2 QS modul: 18; ALR H2O2 inh: 98*; PHOSPHO1 inh: 19

How did COc1ccc(OC)c(C(c2nnnn2CCC(C)C)N2CCN(C(=O)c3ccco3)CC2)c1 (stereo not given) do in these assays?
HSF1 activator: -28; core dimer inh: -3; HSF1 inhib: -9; AI-2 QS modul: 5; ALR H2O2 inh: -30; PHOSPHO1 inh: -6

What do the screens show for `CN(C)c1ccc(C(=O)/C=C/c2cccnc2)cc1`?
HSF1 activator: 52*; core dimer inh: -3; HSF1 inhib: 22; AI-2 QS modul: 7; ALR H2O2 inh: 5; PHOSPHO1 inh: -38

Results for Cc1ccc2c(CN3CCCCC3)cc(=O)oc2c1 ?
HSF1 activator: 3; core dimer inh: 7; HSF1 inhib: 3; AI-2 QS modul: 9; ALR H2O2 inh: -1; PHOSPHO1 inh: 15

What do the screens show for `Nc1nc(Nc2cccc(F)c2)nc2ccccc12`?
HSF1 activator: 56*; core dimer inh: -3; HSF1 inhib: 36; AI-2 QS modul: 9; ALR H2O2 inh: -4; PHOSPHO1 inh: 6

How did O=C(Nc1cccc(/C=C/c2ccccn2)c1)c1cc(Cl)ccn1 do in these assays?
HSF1 activator: 0; core dimer inh: 18; HSF1 inhib: -3; AI-2 QS modul: 11; ALR H2O2 inh: -17; PHOSPHO1 inh: 26

How did O=C(CCl)Nc1sccc1C(=O)c1ccccc1 do in these assays?
HSF1 activator: 61*; core dimer inh: -2; HSF1 inhib: 43; AI-2 QS modul: 1; ALR H2O2 inh: 7

What do the screens show for `CCN(CC)N=Nc1[nH]nc2nc(C)cc(C)c12`?
HSF1 activator: -38; core dimer inh: -5; HSF1 inhib: -21; AI-2 QS modul: 30; ALR H2O2 inh: 7; PHOSPHO1 inh: 69*

How did COc1ccc(-c2[nH]ncc2-c2ccc3c(c2)OCCO3)c(O)c1 do in these assays?
HSF1 activator: -55; core dimer inh: -1; HSF1 inhib: -45; AI-2 QS modul: 44; ALR H2O2 inh: 92*; PHOSPHO1 inh: -70

How did Cc1nc(NC(=O)c2ccccc2)sc1C1(C)CC(c2c(Cl)cccc2Cl)=NO1 (stereo not given) do in these assays?
HSF1 activator: 7; HSF1 inhib: -1; AI-2 QS modul: 0; PHOSPHO1 inh: 34

How did Cn1c(NCc2cccc(Br)c2)nc2ccccc21 do in these assays?
HSF1 activator: -12; core dimer inh: 0; HSF1 inhib: -8; AI-2 QS modul: 15; ALR H2O2 inh: 93*; PHOSPHO1 inh: 11

Results for Cc1nc(SCC(=O)N2CCCC2=O)nc(C)c1C ?
ALR H2O2 inh: 28

What do the screens show for `Cc1nn2c(NCCCN(C)C)c3c(nc2c1-c1ccccc1)CCCC3`?
HSF1 activator: 0; core dimer inh: -4; HSF1 inhib: 4; AI-2 QS modul: 28; ALR H2O2 inh: 97*; PHOSPHO1 inh: 33

Results for Cc1nnc(N/N=C/c2ccco2)n1N ?
HSF1 activator: 56*; core dimer inh: -5; HSF1 inhib: 42; AI-2 QS modul: 22; ALR H2O2 inh: -10; PHOSPHO1 inh: -13

How did C/C=C/C(=O)OCC(=O)Nc1ccc(SC(F)F)cc1 do in these assays?
HSF1 activator: -10; core dimer inh: -5; HSF1 inhib: -2; AI-2 QS modul: -57; ALR H2O2 inh: 99*; PHOSPHO1 inh: 20

How did CC(C)Oc1ccc(CN=C(N)N=C(N)N)cc1Cl do in these assays?
HSF1 activator: 55*; core dimer inh: -4; HSF1 inhib: 6; AI-2 QS modul: 11; ALR H2O2 inh: -24; PHOSPHO1 inh: 7

What do the screens show for `Cc1ccnc(NC(c2ccsc2)c2ccc3ccc(C)nc3c2O)c1` (stereo not given)?
HSF1 activator: -67; core dimer inh: 0; HSF1 inhib: -54*; AI-2 QS modul: 5; ALR H2O2 inh: -5; PHOSPHO1 inh: -95

How did CCOc1ccc(CC(=O)Nc2ccc(S(=O)(=O)N3CCCC3)cc2)cc1 do in these assays?
HSF1 activator: -19; core dimer inh: 0; HSF1 inhib: -5; AI-2 QS modul: -6; ALR H2O2 inh: -7; PHOSPHO1 inh: 37

What do the screens show for `CCOc1ccc(-c2nc(CSCC(=O)N3CCN(c4cccc(OC)c4)CC3)c(C)o2)cc1`?
HSF1 activator: -54; core dimer inh: -1; HSF1 inhib: -44; AI-2 QS modul: 15; ALR H2O2 inh: 99*; PHOSPHO1 inh: -2

Results for C/C=C/C=C\C(=O)Nc1cccc(C2=NOC3(C2)C[C@H](C(N)=O)N(C(=O)/C=C/C)C3)c1 (stereo not given in full) ?
HSF1 activator: -4; core dimer inh: 48*; HSF1 inhib: 1; AI-2 QS modul: 4; ALR H2O2 inh: -5; PHOSPHO1 inh: 26

Results for Cc1cc(C)n(CC(=O)NC2C(=O)N3C(C(=O)O)=C(CSc4nnc(C)s4)CSC23)n1 (stereo not given) ?
HSF1 activator: 9; core dimer inh: -1; HSF1 inhib: -1; AI-2 QS modul: 39; ALR H2O2 inh: -20; PHOSPHO1 inh: -23

Bioassay records deposited in PubChem by several laboratories.
